Target: T1, Protein Tat (Human immunodeficiency virus type 1 group M subtype B (isolate HXB2), UniProt P04608)
T1 sequence (P04608 whole entry): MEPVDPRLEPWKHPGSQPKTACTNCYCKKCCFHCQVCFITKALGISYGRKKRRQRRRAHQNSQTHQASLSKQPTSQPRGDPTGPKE
Test: Inhibition of HIV1 TAT transfected to human HeLa cells assessed as decrease in luminescence after 48 hrs by duel luciferase reporter gene assay
Method in brief: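 HeLa cells stably carrying HIV-1 Tat and firefly luciferase on one bicistronic mRNA plus an HIV-1 LTR-renilla luciferase reporter. IC50 taken from dose-dependent fall in renilla luminescence (Tat-TAR function); firefly signal monitors Tat expression/cytotoxicity.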

| SMILES | IC50 |
| --- | --- |
| NC(=O)CCNC[C@H](Cc1ccc(O)cc1)NC[C@H](Cc1ccc(O)cc1)NC[C@H](Cc1ccc(O)cc1)NC[C@H](Cc1ccc(O)cc1)NC[C@@H](N)Cc1ccc(O)cc1 | 30 µM |
| NC(=O)CCNC[C@H](Cc1ccc(O)cc1)NC[C@H](Cc1ccc(O)cc1)NC[C@@H](N)Cc1ccc(O)cc1 | 19 µM |
| NCCCC[C@@H](CN[C@H](CN[C@H](CN[C@H](CNCCC(N)=O)Cc1ccc(O)cc1)Cc1ccc(O)cc1)Cc1ccc(O)cc1)NC[C@H](Cc1ccc(O)cc1)NC[C@@H](N)Cc1ccc(O)cc1 | 12 µM |
| NCCCC[C@@H](CN[C@H](CNCCC(N)=O)Cc1ccc(O)cc1)NC[C@H](Cc1ccc(O)cc1)NC[C@H](CCCCN)NC[C@H](Cc1ccc(O)cc1)NC[C@@H](N)Cc1ccc(O)cc1 | 35 µM |

Stronger by IC50, values ahead:

| IC50 | SMILES |
| --- | --- |
| 10 µM | NCCCC[C@@H](CN[C@H](CNCCC(N)=O)Cc1ccc(O)cc1)NC[C@H](Cc1ccc(O)cc1)NC[C@H](CCCCN)NC[C@H](Cc1c[nH]c2ccccc12)NC[C@@H](N)Cc1ccc(O)cc1 |
| 0.9 µM | C[C@@H](CN[C@H](CN[C@H](CN[C@H](CNCCC(N)=O)Cc1ccc(O)cc1)Cc1ccc(O)cc1)Cc1ccc(O)cc1)NC[C@H](Cc1ccc(O)cc1)NC[C@H](Cc1ccc(O)cc1)NC[C@H](Cc1ccc(O)cc1)NC[C@@H](N)Cc1ccc(O)cc1 |
| 6 µM | C[C@@H](CN[C@H](CN[C@H](CN[C@H](CNCCC(N)=O)Cc1ccc(O)cc1)Cc1ccc(O)cc1)Cc1ccc(O)cc1)NC[C@H](Cc1ccc(O)cc1)NC[C@@H](N)Cc1ccc(O)cc1 |
